In ChEMBL document CHEMBL4330137, “Synthesis and antimicrobial activities of N6-hydroxyagelasine analogs and revision of the structure of ageloximes” (Bioorg Med Chem, 2019):
Values after ≈ are worked out from the molar mass of the structure shown. Active and inactive are the calls of the source. No cut-off for these calls is given here.

How the values were obtained:
[1] = system: Mycobacterium tuberculosis; assay: Antitubercular activity against Mycobacterium tuberculosis H37Rv by MABA; assay type: functional
[2] = system: Mycobacterium tuberculosis; assay: Antitubercular activity against Mycobacterium tuberculosis H37Rv by LORA; assay type: functional
Leishmania infantum = assay: Antileishmanial activity against amastigote stage of Leishmania infantum MHOM/MA(BE)/67 infected in mouse primary peritoneal macrophages assessed as decrease in parasite burden after 5 days by Giemsa staining-based microscopic method; assay type: functional, organism-based; settings: MHOM/MA(BE)/67, 120 h
Summary of the method: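 Amastigotes purified from infected hamster spleen; starch-stimulated mouse peritoneal macrophages (3·10⁴/well) infected with 4.5·10⁵ parasites in supplemented RPMI-1640. Compound (64–0.25 µM) added 2 h post-infection; 5 days, 37 °C, 5% CO2. Amastigotes per macrophage counted microscopically after 10% Giemsa staining; % burden reduction versus controls, IC50 calculated.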

Staphylococcus aureus = assay: Antibacterial activity against Staphylococcus aureus ATCC 6538 after 17 hrs by resazurin dye based fluorimetric assay; assay type: functional, organism-based; settings: ATCC 6538, 17 h
Summary of the method: (§1)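 Bacteria grown in Mueller Hinton broth; 5 × 10³ CFU/mL inoculum with compound at 64, 16, 4, 1 and 0.25 µM (DMSO final <1%), 37 °C for 17 h. Resazurin added, fluorescence read after 0.5 h (ex 550/em 590 nm). Growth normalised to untreated (100%) and medium-only (0%) wells; IC50 calculated.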

Escherichia coli [3] = assay: Antibacterial activity against Escherichia coli ATCC 8739 after 17 hrs by resazurin dye based fluorimetric assay; assay type: functional, organism-based; settings: ATCC 8739, ATCC 8739, 17 h; summary of the method: as §1
[4] = system: Trypanosoma brucei rhodesiense; assay: Antitrypanosomal activity against Trypanosoma brucei rhodesiense STIB 900 assessed as parasite growth inhibition after 72 hrs by resazurin assay; assay type: functional, organism-based; settings: STIB 900, 72 h
Summary of the method: (§2)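 Bloodstream parasites in HMI-9 with 10% inactivated FCS; 1.5 × 10³ (T. brucei) or 4 × 10³ (T. rhodesiense) per well, compound 64–0.25 µM, 37 °C, 5% CO2, 3 days. Resazurin (50 µg/mL) added; fluorescence read after 24 h (T. brucei) or 6 h (T. rhodesiense), ex 550/em 590 nm. IC50 from % growth inhibition.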

[5] = system: Staphylococcus epidermidis; assay: Antibiofilm activity against Staphylococcus epidermidis ATCC 35984 at 125 uM by safranin staining based assay relative to control; assay type: functional
Trypanosoma cruzi = assay: Antitrypanosomal activity against beta-galactosidase expressing nifurtimox-sensitive Trypanosoma cruzi Tulahuen CL2 infected in human MRC5 SV2 cells assessed as reduction in parasite burden after 168 hrs by CPRG and Nonidet based spectrophotometric analysis; assay type: functional, organism-based; settings: Tulahuen CL2, MRC-5 SV2, 168 h
Summary of the method: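 MRC-5 cells (4·10³/well) plus 4·10⁴ parasites per well with compound at 64–0.25 µM, 37 °C, 5% CO2 for 7 days. CPRG/Nonidet in PBS added; absorbance at 540 nm after 4 h. Percent burden reduction versus untreated-infected and uninfected controls; IC50 calculated.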

Trypanosoma brucei = assay: Antitrypanosomal activity against suramin-sensitive Trypanosoma brucei Squib 427 assessed as parasite growth inhibition after 72 hrs by resazurin assay; assay type: functional, organism-based; settings: Squib 427, 72 h; summary of the method: as §2
Escherichia coli [6] = assay: Growth inhibition of Escherichia coli clinical isolates at 500 uM; assay type: functional; settings: read-out: GI
Pseudomonas aeruginosa [7] = assay: Antibiofilm activity against Pseudomonas aeruginosa CUCG 56489 at 250 uM by safranin staining based assay relative to control; assay type: functional
Escherichia coli [8] = assay: Antibiofilm activity against Escherichia coli clinical isolates at 500 uM by safranin staining based assay relative to control; assay type: functional
[9] = system: Staphylococcus epidermidis; assay: Growth inhibition of Staphylococcus epidermidis ATCC 35984; assay type: functional, organism-based
[10] = Cytotoxicity against human MRC5 SV2 cells after 3 days by resazurin dye based fluorescence assay; assay type: cell-based; settings: MRC-5 SV2, 72 h
Summary of the method: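 MRC-5SV2 fibroblasts in MEM with L-glutamine, NaHCO3, 5% inactivated FCS; 5 × 10³ inoculum with compound at 64–0.25 µM (4-fold steps, DMSO <1%), 37 °C, 5% CO2, 3 days. Resazurin added, fluorescence after 4 h (ex 550/em 590 nm). Viability relative to untreated and medium controls; IC50 calculated.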

Candida albicans = assay: Antifungal activity against azole-resistant Candida albicans after 24 hrs by resazurin dye based fluorimetric assay; assay type: functional, organism-based
Summary of the method: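 Inoculum 5 × 10³ CFU/mL in RPMI-1640 with Mops buffer and glucose. Tested at 64, 16, 4, 1 and 0.25 µM from DMSO stocks, final DMSO <1%. Incubated 24 h at 37 °C, then resazurin added and fluorescence read after 0.5 h (ex 550/em 590 nm). Growth normalized to untreated (100%) and medium-only (0%) wells; IC50 calculated. Flucytosine positive control.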

Escherichia coli [11] = assay: Antibiofilm activity against Escherichia coli clinical isolates at 1 mM by safranin staining based assay relative to control; assay type: functional
Pseudomonas aeruginosa [12] = assay: Antibiofilm activity against Pseudomonas aeruginosa CUCG 56489 up to 1000 uM by safranin staining based assay; assay type: functional, organism-based
[13] = system: Staphylococcus epidermidis; assay: Antibiofilm activity against Staphylococcus epidermidis ATCC 35984 up to 1000 uM by safranin staining based assay; assay type: functional, organism-based

Compound | MIC [1] [µg/mL] | MIC [2] [µg/mL] | IC50 (Leishmania infantum) [µM] | IC50 (Staphylococcus aureus) [µM] | IC50 (Escherichia coli [3]) [µM] | IC50 [4] [µM] | IC50 (Trypanosoma cruzi) [µM] | IC50 (Trypanosoma brucei) [µM] | IC50 [10] [µM] | IC50 (Candida albicans) [µM] | further results
NNC(=O)c1ccncc1 [ISONIAZID] | 0.48 (≈ 3.5 µM) | > 128 |  |  |  |  |  |  |  |  | 
CCCCCCCCCCCCCCCCOP(=O)([O-])OCC[N+](C)(C)C [MILTEFOSINE] |  |  | 11.8 |  |  |  |  |  |  |  | 
CC(C)=CCC/C(C)=C/CC/C(C)=C/CC/C(C)=C/C[n+]1cn(C)c2nc[nH]/c(=N\O)c21.[Br-] | 11.3 | 15.3 | 2.16 | 1.89 | > 64 | 0.5 | 0.54 | 2.01 | 1.9 | 2 | Activity [5]: 90%; inhibition of growth at 500 µM (Escherichia coli [6]): 20%; Activity (Pseudomonas aeruginosa [7]): 40 - 50%; Activity (Escherichia coli [8]): 70%; IC50 [9]: 125 µM
C[C@H]1c2cccc(O)c2C(=O)C2=C(O)[C@]3(O)C(=O)C(C(N)=O)=C(O)[C@@H](N(C)C)[C@@H]3[C@@H](O)[C@@H]21 [DOXYCYCLINE] |  |  |  | 0.03 | 0.58 |  |  |  |  |  | 
CC/C(=C(\c1ccccc1)c1ccc(OCCN(C)C)cc1)c1ccccc1 [TAMOXIFEN] |  |  |  |  |  |  |  |  | 11.2 |  | 
Nc1nc(=O)[nH]cc1F [FLUCYTOSINE] |  |  |  |  |  |  |  |  |  | 0.41 | 
O=C(Cn1ccnc1[N+](=O)[O-])NCc1ccccc1 [BENZNIDAZOLE] |  |  |  |  |  |  | 2.69 |  |  |  | 
CC(C)=CCC/C(C)=C/C[n+]1cn(C)c2nc[nH]/c(=N\O)c21.[Br-] | > 50 | > 50 | 20.3 | > 64 | > 64 | 8.06 | 11.5 | 28 | > 64 | > 64 | Activity (Escherichia coli [11]): 50%; Activity (Pseudomonas aeruginosa [12]): inactive; Activity [13]: inactive
Cc1ccc(C(=O)Nc2ccc(S(=O)(=O)O)c3cc(S(=O)(=O)O)cc(S(=O)(=O)O)c23)cc1NC(=O)c1cccc(NC(=O)Nc2cccc(C(=O)Nc3cc(C(=O)Nc4ccc(S(=O)(=O)O)c5cc(S(=O)(=O)O)cc(S(=O)(=O)O)c45)ccc3C)c2)c1 [SURAMIN] |  |  |  |  |  | 0.03 |  | 0.02 |  |  | 
